Here are results for 40 compounds from ChEMBL document CHEMBL4513216, “Probing the Open Global Health Chemical Diversity Library for Multistage-Active Starting Points for Next-Generation Antimalarials” (ACS Infect Dis, 2020).

The series in a line: Toxicity liver stage against HepG2, at 10uM. It is filed as cell-based. Also on record: test concentration 10 uM, cell line HepG2-A16-CD81EGFP. The conditions noted are these: human, HepG2-A16-CD81EGFP cells; read-out: INHIBITION
The method in brief: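 Uninfected HepG2-A16-CD81EGFP cells, 3 × 10^3 per well, 1536-well, plated on prespotted compound at 10 μM final, parasite-free screening media added to match infected plates; puromycin 10 μM positive, DMSO 0.5% negative; run in parallel with 48 h PbLuc assay at 37 °C, 5% CO2; viability by CellTiter-Glo luminescence, normalized to controls.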
As for `CC(C)(C)c1coc([C@@H]2COCCN2Cc2cnc3ccccc3c2)n1`, the cytotoxicity at 10 µM worked out at 10.9%.
Under `O=C1CN(C(=O)OCc2ccccc2)CC(O)CN1Cc1ccco1` (stereo not given) stands -9.92%.
`N#Cc1cccnc1OC1CCN(C(=O)c2cc(C3CC3)on2)CC1`: the cytotoxicity at 10 µM was determined as 0.253%.
Under `COc1ccc(CC(=O)Nc2c(C)nc(N3CCOCC3)nc2C)cc1` stands 5.39%.
As for `CCSc1ccccc1C(=O)N1CCC(S(=O)(=O)c2nncn2C)CC1`, the cytotoxicity at 10 µM was determined as 0.595%.
For the compound `CC(C)Nc1nc2c(c(NC3CC3)n1)CCN(C(=O)C1CCOC1)CC2` (stereo not given), the cytotoxicity at 10 µM was -145%.
The same measure for `Cc1occc1C(=O)N1CCCn2cnc(CN3CCCC3=O)c2C1`: 4.24%; for `O=C1CCCN1CC1CN(C(=O)N2CCOCC2)Cc2nccn2C1` (stereo not given): -1.05%.
Under `CCN(c1ccc(C(=O)NCCN2CCOCC2)cc1)S(=O)(=O)CC` stands 6.89%; under `CCc1ccccc1NC(=O)CCc1cnn(C)c1`, 8.66%.
The same measure for `CN1CCC2(Cc3ccccc3CN(C(=O)Cc3cccc(Cl)c3)C2)C1` (stereo not given): 6.91%; for `NC(=O)Nc1cccc(F)c1C(=O)NC1CCCC1`: -8.64%; for `Cc1csc(N2CCN(Cc3ccccn3)CC2)n1`: 6.14%.
On to `O=C(C1CCOC1)N1CCN(CC(F)(F)F)c2ccccc21` (stereo not given), for which the cytotoxicity at 10 µM is -5.74%.
On to `FC(F)(F)Oc1ccc(CN2CCCC(n3cncn3)C2)cc1` (stereo not given), for which the cytotoxicity at 10 µM was -14.4%.
The same measure for `CCc1nc2n(n1)CCCC2Nc1nc(C(C)C)ns1` (stereo not given): 3.88%; for `CNC(=O)c1ccc(CNCc2ccc(SC)c(OC)c2)cc1`: 0.838%; for `CCN(CC(=O)N(C)C)C(=O)c1cc(-c2cccc(Cl)c2)no1`: 6.17%.
Under `CCc1cnc(N2CCN(Cc3ccncc3)CC2)s1` stands 40.8%.
Under `CC(C)c1nn(C)c(N(C)C)c1CNC1CCN(CC2CC2)CC1` stands 8.96%; under `Cc1ccc2c(c1)OCCCC2NC1CCN(C)CC1` (stereo not given), 10.4%; under `NC(=O)C(NC(=O)c1cc(Br)c[nH]1)c1ccccc1` (stereo not given), 0.172%.
Consider `CC(C)(C)C(C#N)NC(=O)c1ccc(Oc2cccnc2)cc1` (stereo not given), for which the cytotoxicity at 10 µM worked out at 5.21%.
Consider `CSCCCN1C(=O)CC[C@H]2CN(Cc3ncc[nH]3)CC[C@H]21`, for which the cytotoxicity at 10 µM was 7.4%.
Consider `CN(Cc1ccc(CCC(C)(C)O)cc1)CC1(CO)CC1`, for which the cytotoxicity at 10 µM is -4.32%.
The same measure for `O=C1CCC2(CCCN(Cc3nnc(C4CC4)o3)C2)CN1CCO` (stereo not given): 5.14%; for `CCn1c(CN(C)C)nnc1C1CCN(c2nccc(NC)n2)CC1`: 7.36%.
Under `O=C(NCc1csc(Cc2ccccc2)n1)C1NCCc2[nH]cnc21` (stereo not given) stands -4.32%.
Under `Cc1ccc(OC2(C(=O)O)CCN(C(=O)CCc3ccco3)CC2)cn1` stands 1.33%; under `COc1ccc(N2CCN(C(=O)CCn3nccc3C)C(C)C2)cc1` (stereo not given), 14.3%; under `CC(C)CN1CCN(C)C(CCO)C1` (stereo not given), 1.84%.
`CC(C)CC(=O)N1CCCCC(NC(=O)CCc2cccnc2)C1` (stereo not given): the cytotoxicity at 10 µM is -1.62%.
Under `CSc1ncc(CN2CC(Oc3c(C)cccc3C)C2)cn1` stands 10.3%.
With `Cc1nc(CN2CCN(C(=O)c3sccc3C3CC3)CC2)cs1`, the cytotoxicity at 10 µM worked out at 3.61%.
Under `Cc1nc(CN2CCCC3(CCN(c4cccnc4)C3=O)C2)cs1` (stereo not given) stands 0.574%; under `Cc1cnc(N2CCOCC3(CCN(c4ccccn4)C3)C2)nc1` (stereo not given), 6.85%; under `CCN(C)c1ncnc2c1CCN(C(=O)Cc1ccccn1)CC2`, -3.26%.
`O=C(CC1CC2(CCN(CC3CC3)CC2)c2ccccc21)NC1CCC1` (stereo not given): the cytotoxicity at 10 µM is -4.63%.
The same measure for `CCn1cc2[nH]c(OC)c(CNC(=O)CCC3CCCC3)cc-2c1=O`: -3.28%.
The same measure for `COc1ccccc1-c1nnc2n1N=C(N)C(C#N)S2` (stereo not given): 1.5%.
